Data on 7 compounds can be found in PMC5196489 (International Journal for Parasitology: Drugs and Drug …, 2016).

The target in test [1] is T1, Sm.5HTRL (Schistosoma mansoni, UniProt A0A173FEI8).
T1 sequence (A0A173FEI8 1-547): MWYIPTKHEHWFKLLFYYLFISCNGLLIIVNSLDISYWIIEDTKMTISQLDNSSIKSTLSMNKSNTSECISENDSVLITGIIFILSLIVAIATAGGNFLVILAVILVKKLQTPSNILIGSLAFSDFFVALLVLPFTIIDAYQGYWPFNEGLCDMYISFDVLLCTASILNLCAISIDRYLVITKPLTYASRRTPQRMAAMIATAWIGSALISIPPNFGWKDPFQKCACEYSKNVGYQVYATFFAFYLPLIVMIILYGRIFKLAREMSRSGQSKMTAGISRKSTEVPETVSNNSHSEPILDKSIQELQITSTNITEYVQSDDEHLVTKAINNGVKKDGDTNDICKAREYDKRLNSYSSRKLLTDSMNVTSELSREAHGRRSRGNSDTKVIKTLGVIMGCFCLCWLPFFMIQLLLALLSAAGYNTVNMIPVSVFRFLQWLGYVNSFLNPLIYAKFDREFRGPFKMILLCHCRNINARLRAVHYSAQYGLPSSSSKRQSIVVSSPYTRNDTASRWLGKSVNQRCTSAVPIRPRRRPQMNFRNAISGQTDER
Nature of the test: cAMP biosensor. It is filed as cell-based. Particulars: for block of Sm.5HTRL dependent cAMP generation in vitro: Fig. 1; for IC50: read-out: IC50 Sm.5HTRL, inhibition of 5-HT (0.8 μM) evoked cAMP generation, HEK293 cells co-transfected with 22-F cAMP biosensor, IBMX 200 μM.

Test [2] relates to larval schistosomules. As to the kind of experiment: Schistosomule mobility. It is filed as cell-based, Schistosoma mansoni. The settings on record: for IC50: Schistosoma mansoni, 0.5 h, read-out: IC50 schistosomule. Summed up: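 S. mansoni PR-1 cercariae mechanically transformed, tails removed on Percoll, kept in modified Basch medium without serotonin (37 °C, 5% CO2); about 200 per 0.5 mL well. Basal movement recorded first, then 5-HT (10 μM), then rising doses of test compound added at 20x. Incubated 30 min before a 1 min video. Mobility scored as body-length deviations >20% from the mean per minute.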

In the next test the test system is adult S. mansoni. As to the kind of experiment: Adult schistosome mobility assay. Format: cell-based, Schistosoma mansoni.
In test [3] the test system is larval schistosomules. The settings on record: ref Chan et al., 2014; cited from earlier work.
Test [4] addresses T1, Sm.5HTRL. Particulars: chemical screening data; ref Chan et al., 2016b; cited from earlier work.
The test system of test [5] is human 5-HT7 receptor (Hs.5HT7R). Particulars: ref Farrell et al., 2016; cited from earlier work.

As a reminder, the IC50 is the concentration that gives 50% inhibition.

“Also recorded” adds a separate entry of the source.

For the compound `COc1cc2c(cc1O)C[C@H]1c3c(cc(O)c(OC)c3-2)CCN1C` [Boldine, (+)boldine], at Sm.5HTRL [1], the “block of Sm.5HTRL dependent cAMP generation in vitro” value is “completely blocked” and the IC50 is 1.1 ± 0.1 µM. For the same compound, the IC50 in the test on larval schistosomules [2] turned out to be 2.5 ± 1.4 µM. Further, in the test on adult S. mansoni (female adult worms, increasing 5-HT), the “effect on 5-HT stimulated motility” value is reported as “high doses of 5-HT were competent at restoring motility”.

On to `CN1CCc2cccc3c2[C@H]1Cc1ccc(O)c(O)c1-3` [Apomorphine, R-(−)-apomorphine, reference compound], for which the results for the IC50 on Sm.5HTRL [1] and with larval schistosomules [2] were 15.2 ± 3.3 µM and 24.2 ± 15.1 µM, respectively. The “effect on schistosomule contractility” value in the test with larval schistosomules [3] was “inhibits schistosomule contractility”.

`CC(C)C[C@H]1C(=O)N2CCC[C@H]2[C@]2(O)O[C@](NC(=O)[C@@H]3C=C4c5cccc6[nH]c(Br)c(c56)C[C@H]4N(C)C3)(C(C)C)C(=O)N12` [bromocriptine]: at Sm.5HTRL [4], the “inhibition at Sm.5HTRL” value is “potent, and long lasting inhibition”.

Turning to `COc1ccc2c(c1O)-c1c3c(cc4c1[C@H](C2)N(C)CC4)OCO3` [Bulbocapnine, (+)-Bulbocapnine], the values for the IC50 at Sm.5HTRL [1] and with larval schistosomules [2] were 15.2 ± 2.5 µM and 76.1 ± 17.8 µM, respectively.

For the compound `CSc1ccc2c(c1)C(N1CCN(C)CC1)Cc1ccccc1S2` (centres unmarked) [methiothepin, reference compound], the “effect on 5-HT stimulated schistosomule contractility” value in the test with larval schistosomules [2] (5-HT 10 μM plus methiothepin 10 μM, Fig. 2A) was “reversed this effect”.

On to `NCCc1c[nH]c2ccc(O)cc12` [5-HT, 5-hydroxytryptamine, reference compound], for which the “increase in schistosomule contractility” value with larval schistosomules [2] (5-HT 10 μM versus basal movement in media lacking 5-HT) was 3–5 fold. For the same compound, the “effect of 5-HT on adult worm movement” value in the test with adult S. mansoni (control worms, Fig. 4C&D) was “stimulated movement, most evident in female worms”.

Take `COc1cc2c3c(c1OC)-c1ccccc1C[C@H]3N(C)CC2` [Nuciferine, (−)nuciferine]: the “block of Sm.5HTRL dependent cAMP generation in vitro” value at Sm.5HTRL [1] was “completely blocked”. Moreover, the half-maximal inhibitory concentration (IC50) on Sm.5HTRL [1] turned out to be 0.24 ± 0.04 µM; in the test on larval schistosomules [2], 0.62 ± 0.22 µM. The “inhibition of larval contractions / schistosomule motility” value in the test with larval schistosomules [2] (5-HT 10 μM plus increasing doses of aporphine, Fig. 2) is on record as “particularly effective at inhibiting larval contractions”. For the same compound, in the test on adult S. mansoni (female adult worms, drug 10 μM, 2 h, p < 0.01 versus p < 0.05), the “effect on basal motility” value is on record as “more effective than the other ligands”. Besides, the “effect on 5-HT stimulated motility” value in the test with adult S. mansoni (male adult worms, increasing 5-HT (≤1 mM)) is listed as “no 5-HT stimulated motility even at the highest 5-HT doses; also recorded: nuciferine action not reversed by 5-HT”. The “action at the human 5-HT7 receptor” value in test [5] is given as “inverse agonist”.
